Data: ChEMBL document CHEMBL1125331, “6-Hydroxy-3-n-propyl-2,3,4,5-tetrahydro-1H-3-benzazepine and analogs: new centrally acting 5-HT1A receptor agonists” (J Med Chem, 1992)

Tests used:
[1] = test system: Rattus norvegicus; assay: Effect evaluated in vivo on 5-HTP accumulation in limbic system at a dose 3.1 umol/kg (s.c.); type: functional
Summary of the method: (§1)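 Male Sprague-Dawley rats (200–300 g) were pretreated with reserpine 5 mg/kg sc 18 h before. Test compound was given sc at 5 mL/kg in neutral solution. 5-HT synthesis rate was indexed by […] 5-HTP accumulation after decarboxylase inhibition with NSD 1015, measured by HPLC-electrochemical detection. Dose-response used 4–6 dose levels, n = 4.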

[2] = test system: Rattus norvegicus; assay: Effect evaluated in vivo on 5-HTP accumulation in limbic system at a dose 50 umol/kg (s.c.); type: functional; summary of the method: as §1
[3] = test system: Rattus norvegicus; assay: Effect evaluated in vivo on 5-HTP accumulation in corpus striatum at a dose 3.1 umol/kg (s.c.); type: functional
Summary of the method: (§2)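 Male Sprague-Dawley rats (200–300 g) were pretreated with reserpine 5 mg/kg sc 18 h beforehand. Test drug was given at neutral pH, 5 mL/kg. Aromatic amino acid decarboxylase was blocked with NSD 1015. 5-HTP in the dissected brain region was assayed by HPLC with electrochemical detection.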

[4] = test system: Rattus norvegicus; assay: Effect evaluated in vivo on 5-HTP accumulation in corpus striatum at ED50 umol/kg after subcutaneous administration; type: functional; conditions: sc; summary of the method: as §2
[5] = test system: Rattus norvegicus; assay: Effect evaluated in vivo on 5-HTP accumulation in limbic system after subcutaneous administration; type: functional; conditions: sc; summary of the method: as §2
[6] = test system: Rattus norvegicus; assay: Effect evaluated in vivo on 5-HTP accumulation in corpus striatum at a dose 50 umol/kg (s.c.); type: functional; summary of the method: as §2
[7] = test system: Rattus norvegicus; assay: Effect evaluated in vivo on 5-HTP accumulation in limbic system at a dose 12.5 umol/kg (s.c.); type: functional; summary of the method: as §1
[8] = test system: Rattus norvegicus; assay: Effect evaluated in vivo on 5-HTP accumulation in NE-rich hemispheres at ED50 umol/kg after subcutaneous administration; type: functional; conditions: sc; summary of the method: as §2
[9] = test system: Rattus norvegicus; assay: Effect evaluated in vivo on 5-HTP accumulation in NE-rich hemispheres at a 12.5 dose uM/kg(sc); type: functional; summary of the method: as §2
[10] = test system: Rattus norvegicus; assay: Effect evaluated in vivo on 5-HTP accumulation in NE-rich hemispheres at a 3.1 dose uM/kg(sc); type: functional; summary of the method: as §2
[11] = test system: Rattus norvegicus; assay: Effect evaluated in vivo on 5-HTP accumulation in NE-rich hemispheres at a 50 dose uM/kg(sc); type: functional; summary of the method: as §2
[12] = test system: Rattus norvegicus; assay: Effect evaluated in vivo on 5-HTP accumulation in corpus striatum after subcutaneous administration; type: functional; summary of the method: as §2
[13] = test system: Rattus norvegicus; assay: The compound was tested in vivo for locomotor activity in rats at 0.2 umol/kg after subcutaneous administration
[14] = target: T1, 5-hydroxytryptamine receptor 1A (Rattus norvegicus, UniProt P19327); assay: Inhibitory activity against 5-hydroxytryptamine 1A receptor in rats, using [3H]8-OH-DPAT as radioligand
T1 sequence (P19327 whole entry): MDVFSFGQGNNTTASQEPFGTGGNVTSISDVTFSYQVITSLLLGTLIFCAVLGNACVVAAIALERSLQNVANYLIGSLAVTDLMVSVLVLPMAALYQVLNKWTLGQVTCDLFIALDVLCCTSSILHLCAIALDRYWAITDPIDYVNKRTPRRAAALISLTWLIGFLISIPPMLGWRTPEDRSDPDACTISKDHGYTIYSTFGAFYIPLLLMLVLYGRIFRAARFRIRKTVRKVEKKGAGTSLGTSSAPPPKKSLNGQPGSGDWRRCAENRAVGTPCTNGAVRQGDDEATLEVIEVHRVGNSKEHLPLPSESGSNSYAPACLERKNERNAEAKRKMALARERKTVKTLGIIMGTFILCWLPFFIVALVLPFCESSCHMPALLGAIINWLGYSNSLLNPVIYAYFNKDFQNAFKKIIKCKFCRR
Summary of the method: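 Rat whole-brain membranes (minus brainstem and cerebellum) in 50 mM Tris pH 8.0 with 120 mM NaCl, 4 mM CaCl2, 4 mM MgCl2 and 10 μM pargyline. Rapid filtration, then scintillation counting. Nonspecific binding defined with 10 μM 5-HT. IC50 by semi-log plot and linear regression.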

[15] = target: D(2) dopamine receptor (Rattus norvegicus, UniProt P61169); assay: Inhibitory activity against Dopamine receptor D2 in rats using [3H]spiperone as radioligand
Summary of the method: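 Rat striatal membranes in 50 mM potassium phosphate buffer pH 7.4 were incubated with 0.5 nM [3H]spiperone for 10 min at 37 °C. Specific binding was defined with 10 μM 6,7-ADTN.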

[16] = test system: Rattus norvegicus; assay: Effect evaluated in vivo on 5-HTP accumulation in limbic system at a dose uM/kg(sc); type: functional; summary of the method: as §1
[17] = test system: Rattus norvegicus; assay: Effect evaluated in vivo on 5-HTP accumulation in corpus striatum at a dose uM/kg(sc); type: functional; summary of the method: as §2
[18] = test system: Rattus norvegicus; assay: Effect evaluated in vivo on 5-HTP accumulation in NE-rich hemispheres at a dose uM/kg(sc); type: functional; summary of the method: as §2
[19] = test system: Rattus norvegicus; assay: The compound was tested in vivo for locomotor activity in rats at 50 umol/kg after subcutaneous administration; type: functional
Summary of the method: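 Male Sprague-Dawley rats received reserpine 5 mg/kg sc in the neck 18 h before testing. Test compound was given sc in the neck (n = 4). Rats were placed singly in photocell motility meters immediately after dosing, and counts were accumulated over 30 min (tests 9 a.m.–1 p.m.). Gross behaviour, including 5-HT syndrome, was observed throughout.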

[20] = test system: Rattus norvegicus; assay: Effect evaluated in vivo on 5-HTP accumulation in NE-rich hemispheres at a 0.80 dose uM/kg(sc); type: functional; summary of the method: as §2
[21] = test system: Rattus norvegicus; assay: Effect evaluated in vivo on 5-HTP accumulation in corpus striatum at a dose 12.5 umol/kg (s.c.); type: functional; summary of the method: as §2
[22] = test system: Rattus norvegicus; assay: Effect evaluated in vivo on 5-HTP accumulation in limbic system at a dose 0.80 umol/kg (s.c.); type: functional; summary of the method: as §1
[23] = test system: Rattus norvegicus; assay: Effect evaluated in vivo on 5-HTP accumulation in NE-rich hemispheres after subcutaneous administration; type: functional; conditions: sc; summary of the method: as §2
[24] = test system: Rattus norvegicus; assay: Effect evaluated in vivo on 5-HTP accumulation in corpus striatum at a dose 0.80 umol/kg (s.c.); type: functional; summary of the method: as §2

D(2) dopamine receptor, sequence (P61169 whole entry): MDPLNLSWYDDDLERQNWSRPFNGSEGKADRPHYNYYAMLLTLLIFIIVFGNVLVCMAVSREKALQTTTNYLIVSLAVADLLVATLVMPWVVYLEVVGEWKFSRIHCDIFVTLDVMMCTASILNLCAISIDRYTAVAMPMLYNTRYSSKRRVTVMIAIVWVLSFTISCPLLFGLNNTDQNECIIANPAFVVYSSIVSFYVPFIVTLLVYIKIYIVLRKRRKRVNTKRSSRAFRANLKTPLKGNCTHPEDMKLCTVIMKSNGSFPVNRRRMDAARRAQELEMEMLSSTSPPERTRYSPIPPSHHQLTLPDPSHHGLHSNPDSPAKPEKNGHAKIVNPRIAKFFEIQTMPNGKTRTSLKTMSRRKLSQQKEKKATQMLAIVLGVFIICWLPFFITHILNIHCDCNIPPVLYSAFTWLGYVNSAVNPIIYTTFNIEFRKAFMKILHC

SMILES | Control [1] [%] | Control [2] [%] | Control [3] [%] | ED50 [5] [µmol/kg] | Control [6] [%] | Control [7] [%] | Control [9] [%] | Control [11] [%] | Locomotor activity [13] | IC50 [14] [nM] | IC50 [15] [nM] | Locomotor activity [19] | further results
CN1CCc2cccc(O)c2CC1 | 106 | 57 | 104 | 10 | 54 | 72 | 73 | 58 | 6 |  |  |  | ED50 [4]: 11 µmol/kg; ED50 [8]: 12 µmol/kg; Control [10]: 96%; Control [12]: 70%
CCCCN1CCc2cccc(O)c2CC1 |  |  |  |  |  |  |  |  |  | 420 | 12000 | 19 | Control [16]: 84%; Control [17]: 111%; Control [18]: 108%
CCN1CCc2cccc(OC)c2CC1 |  | 66 |  |  | 66 |  |  | 64 |  | 210 | 2200 | 62 | 
CCN1CCc2cccc(O)c2CC1 | 89 | 46 | 96 | 5 | 54 | 48 | 49 | 48 | 31 | 630 | 14000 |  | Control [20]: 108 µM/kg; Control [21]: 56%; Control [22]: 99%; ED50 [23]: 6 µmol/kg; ED50 ([12]; sc): 6.5 µmol/kg; Control [24]: 100%
